Legend:
Format in all cases: functional
OVCAR-5 = test: Cytotoxicity against human OVCAR5 cells assessed as growth inhibition at 10 uM after 48 hrs by sulphorhodamine B assay; settings: OVCAR-5, 48 h, read-out: GI
In short: (§1)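 NCI-60 one-dose screen per the NCI Drug Evaluation Branch protocol. Cells given a single 10 µM concentration with 48 h continuous exposure. Growth estimated by sulphorhodamine B protein assay. Result expressed as percentage growth inhibition relative to untreated growth.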

NCI-H23 = test: Cytotoxicity against human NCI-H23 cells assessed as growth inhibition at 10 uM after 48 hrs by sulphorhodamine B assay; settings: NCI-H23, 48 h, read-out: GI; in short: as §1
SF-268 = test: Cytotoxicity against human SF268 cells assessed as growth inhibition at 10 uM after 48 hrs by sulphorhodamine B assay; settings: SF-268, 48 h, read-out: GI; in short: as §1
LOX IMVI = test: Cytotoxicity against human LOXIMVI cells assessed as growth inhibition at 10 uM after 48 hrs by sulphorhodamine B assay; settings: read-out: GI; in short: as §1
RPMI-8226 = test: Cytotoxicity against human RPMI8226 cells assessed as growth inhibition at 10 uM after 48 hrs by sulphorhodamine B assay; settings: RPMI-8226, 48 h, read-out: GI; in short: as §1
MDA-MB-435 = test: Cytotoxicity against human MDA-MB-435 cells assessed as growth inhibition at 10 uM after 48 hrs by sulphorhodamine B assay; settings: MDA-MB-435, 48 h, read-out: GI; in short: as §1
UO-31 = test: Cytotoxicity against human UO31 cells assessed as growth inhibition at 10 uM after 48 hrs by sulphorhodamine B assay; settings: UO-31, 48 h, read-out: GI; in short: as §1
SK-OV-3 = test: Cytotoxicity against human SKOV3 cells assessed as growth inhibition at 10 uM after 48 hrs by sulphorhodamine B assay; settings: SK-OV-3, 48 h, read-out: GI; in short: as §1
Hs-578T = test: Cytotoxicity against human Hs578T cells assessed as growth inhibition at 10 uM after 48 hrs by sulphorhodamine B assay; settings: read-out: GI; in short: as §1
MDA-MB-468 = test: Cytotoxicity against human MDA-MB-468 cells assessed as growth inhibition at 10 uM after 48 hrs by sulphorhodamine B assay; settings: MDA-MB-468, 48 h, read-out: GI; in short: as §1
HOP-92 = test: Cytotoxicity against human HOP92 cells assessed as growth inhibition at 10 uM after 48 hrs by sulphorhodamine B assay; settings: HOP-92, 48 h, read-out: GI; in short: as §1
HCT-116 = test: Cytotoxicity against human HCT116 cells assessed as growth inhibition at 10 uM after 48 hrs by sulphorhodamine B assay; settings: HCT-116, 48 h, read-out: GI; in short: as §1
CCRF-CEM = test: Cytotoxicity against human CCRF-CEM cells assessed as growth inhibition at 10 uM after 48 hrs by sulphorhodamine B assay; settings: read-out: GI; in short: as §1
MOLT-4 = test: Cytotoxicity against human MOLT4 cells assessed as growth inhibition at 10 uM after 48 hrs by sulphorhodamine B assay; settings: MOLT-4, 48 h, read-out: GI; in short: as §1
CAKI-1 = test: Cytotoxicity against human Caki1 cells assessed as growth inhibition at 10 uM after 48 hrs by sulphorhodamine B assay; settings: CAKI-1, 48 h, read-out: GI; in short: as §1
NCI/ADR-RES = test: Cytotoxicity against human NCI/ADR-RES cells assessed as growth inhibition at 10 uM after 48 hrs by sulphorhodamine B assay; settings: read-out: GI; in short: as §1
SNB-19 = test: Cytotoxicity against human SNB19 cells assessed as growth inhibition at 10 uM after 48 hrs by sulphorhodamine B assay; settings: SNB-19, 48 h, read-out: GI; in short: as §1
A549 = test: Cytotoxicity against human A549 cells assessed as growth inhibition at 10 uM after 48 hrs by sulphorhodamine B assay; settings: A549, 48 h, read-out: GI; in short: as §1
DU-145 = test: Cytotoxicity against human DU145 cells assessed as growth inhibition at 10 uM after 48 hrs by sulphorhodamine B assay; settings: DU-145, 48 h, read-out: GI; in short: as §1
NCI-H522 = test: Cytotoxicity against human NCI-H522 cells assessed as growth inhibition at 10 uM after 48 hrs by sulphorhodamine B assay; settings: NCI-H522, 48 h, read-out: GI; in short: as §1
M14 = test: Cytotoxicity against human M14 cells assessed as growth inhibition at 10 uM after 48 hrs by sulphorhodamine B assay; settings: M14, 48 h, read-out: GI; in short: as §1
SK-MEL-5 = test: Cytotoxicity against human SK-MEL-5 cells assessed as growth inhibition at 10 uM after 48 hrs by sulphorhodamine B assay; settings: SK-MEL-5, 48 h, read-out: GI; in short: as §1
IGROV-1 = test: Cytotoxicity against human IGROV1 cells assessed as growth inhibition at 10 uM after 48 hrs by sulphorhodamine B assay; settings: IGROV-1, 48 h, read-out: GI; in short: as §1
PC-3 = test: Cytotoxicity against human PC3 cells assessed as growth inhibition at 10 uM after 48 hrs by sulphorhodamine B assay; settings: PC-3, 48 h, read-out: GI; in short: as §1
HL-60(TB) = test: Cytotoxicity against human HL-60(TB) cells assessed as growth inhibition at 10 uM after 48 hrs by sulphorhodamine B assay; settings: HL-60, 48 h, read-out: GI
In short: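 NCI-60 one-dose primary screen run to the Drug Evaluation Branch protocol. Cells are exposed to a single 10 µM concentration for 48 h continuously, and growth is read by SRB protein assay. Data are reported as percent growth of treated cells, expressed as % growth inhibition.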

HCT-15 = test: Cytotoxicity against human HCT15 cells assessed as growth inhibition at 10 uM after 48 hrs by sulphorhodamine B assay; settings: HCT-15, 48 h, read-out: GI; in short: as §1
UACC-62 = test: Cytotoxicity against human UACC62 cells assessed as growth inhibition at 10 uM after 48 hrs by sulphorhodamine B assay; settings: UACC-62, 48 h, read-out: GI; in short: as §1
MCF7 = test: Cytotoxicity against human MCF7 cells assessed as growth inhibition at 10 uM after 48 hrs by sulphorhodamine B assay; settings: MCF7, 48 h, read-out: GI; in short: as §1
SNB-75 = test: Cytotoxicity against human SNB75 cells assessed as growth inhibition at 10 uM after 48 hrs by sulphorhodamine B assay; settings: SNB-75, 48 h, read-out: GI; in short: as §1
ACHN = test: Cytotoxicity against human ACHN cells assessed as growth inhibition at 10 uM after 48 hrs by sulphorhodamine B assay; settings: read-out: GI; in short: as §1
SK-MEL-2 = test: Cytotoxicity against human SK-MEL-2 cells assessed as growth inhibition at 10 uM after 48 hrs by sulphorhodamine B assay; settings: SK-MEL-2, 48 h, read-out: GI; in short: as §1
HT-29 = test: Cytotoxicity against human HT-29 cells assessed as growth inhibition at 10 uM after 48 hrs by sulphorhodamine B assay; settings: HT-29, 48 h, read-out: GI; in short: as §1
SF-295 = test: Cytotoxicity against human SF295 cells assessed as growth inhibition at 10 uM after 48 hrs by sulphorhodamine B assay; settings: SF-295, 48 h, read-out: GI; in short: as §1
RXF 393 = test: Cytotoxicity against human RXF393 cells assessed as growth inhibition at 10 uM after 48 hrs by sulphorhodamine B assay; settings: RXF 393, 48 h, read-out: GI; in short: as §1
OVCAR-4 = test: Cytotoxicity against human OVCAR4 cells assessed as growth inhibition at 10 uM after 48 hrs by sulphorhodamine B assay; settings: OVCAR-4, 48 h, read-out: GI; in short: as §1
U-251 = test: Cytotoxicity against human U251 cells assessed as growth inhibition at 10 uM after 48 hrs by sulphorhodamine B assay; settings: U-251, 48 h, read-out: GI; in short: as §1
[1] = Cytotoxicity against human EKVX cells assessed as growth inhibition at 10 uM after 48 hrs by sulphorhodamine B assay; settings: read-out: GI; in short: as §1
A498 = test: Cytotoxicity against human A498 cells assessed as growth inhibition at 10 uM after 48 hrs by sulphorhodamine B assay; settings: A498, 48 h, read-out: GI; in short: as §1
SR = test: Cytotoxicity against human SR cells assessed as growth inhibition at 10 uM after 48 hrs by sulphorhodamine B assay; settings: read-out: GI; in short: as §1
K562 = test: Cytotoxicity against human K562 cells assessed as growth inhibition at 10 uM after 48 hrs by sulphorhodamine B assay; settings: K562, 48 h, read-out: GI; in short: as §1
T47D = test: Cytotoxicity against human T47D cells assessed as growth inhibition at 10 uM after 48 hrs by sulphorhodamine B assay; settings: read-out: GI; in short: as §1

## CCSc1nc(N)c2c(-c3ccc(OC)cc3)c3c(nc2n1)C(C)CCC3 (stereo unspecified)
OVCAR-5
  inhibition of growth at 10 µM: < 10%
NCI-H23
  inhibition of growth at 10 µM: < 10%
SF-268
  inhibition of growth at 10 µM: < 10%
LOX IMVI
  inhibition of growth at 10 µM: 10.6%
RPMI-8226
  inhibition of growth at 10 µM: 25.5%
MDA-MB-435
  inhibition of growth at 10 µM: < 10%
UO-31
  inhibition of growth at 10 µM: 10.5%
SK-OV-3
  inhibition of growth at 10 µM: < 10%
Hs-578T
  inhibition of growth at 10 µM: 36.2%
MDA-MB-468
  inhibition of growth at 10 µM: 13.8%
HOP-92
  inhibition of growth at 10 µM: 26.8%
HCT-116
  inhibition of growth at 10 µM: 20%
CCRF-CEM
  inhibition of growth at 10 µM: 26.4%
MOLT-4
  inhibition of growth at 10 µM: 29%
CAKI-1
  inhibition of growth at 10 µM: < 10%
NCI/ADR-RES
  inhibition of growth at 10 µM: < 10%
SNB-19
  inhibition of growth at 10 µM: 12.5%
A549
  inhibition of growth at 10 µM: 16%
DU-145
  inhibition of growth at 10 µM: 24.5%
NCI-H522
  inhibition of growth at 10 µM: 13.2%
M14
  inhibition of growth at 10 µM: < 10%
SK-MEL-5
  inhibition of growth at 10 µM: 11.4%
IGROV-1
  inhibition of growth at 10 µM: < 10%
PC-3
  inhibition of growth at 10 µM: 31.4%
HL-60(TB)
  inhibition of growth at 10 µM: 34.5%
HCT-15
  inhibition of growth at 10 µM: 23.8%
UACC-62
  inhibition of growth at 10 µM: 25%
MCF7
  inhibition of growth at 10 µM: < 10%
SNB-75
  inhibition of growth at 10 µM: < 10%
ACHN
  inhibition of growth at 10 µM: 30.8%
SK-MEL-2
  inhibition of growth at 10 µM: < 10%
HT-29
  inhibition of growth at 10 µM: 23.3%
SF-295
  inhibition of growth at 10 µM: < 10%
RXF 393
  inhibition of growth at 10 µM: 25.9%
OVCAR-4
  inhibition of growth at 10 µM: 26.8%
U-251
  inhibition of growth at 10 µM: 16%
[1]
  inhibition of growth at 10 µM: < 10%
A498
  inhibition of growth at 10 µM: < 10%
SR
  inhibition of growth at 10 µM: < 10%
K562
  inhibition of growth at 10 µM: 32.5%
T47D
  inhibition of growth at 10 µM: 41%

Source: ChEMBL document CHEMBL2375313, “Synthesis, in vitro antitumor evaluation and DNA-binding study of novel tetrahydroquinolines and some derived tricyclic and tetracyclic ring systems” (Eur J Med Chem, 2013)
